From ChEMBL document CHEMBL4715748, “Synthesis and biological investigation of new equatorial (β) stereoisomers of 3-aminotropane arylamides with atypical antipsychotic profile” (Bioorg Med Chem, 2016)
pKi: −log10 of the molar value.

Legend:
[1] = Half life in pooled human liver microsomes assessed as parent compound remaining at 2.5 uM measured up to 45 mins in presence of NADPH by LC-MS analysis; format: ADME, Microsome
Method in brief: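 Compound at 2.5 μM (added from 100 μM stock in 50/50 acetonitrile/water) with 1 mg/mL pooled human liver microsomes and 250 μM NADPH in 0.1 M potassium phosphate pH 7.4 at 37 °C after 5-min preincubation. Sampled at 5, 10, 15, 30, 45 min into ice-cold acetonitrile with atropine internal standard; parent quantified by LC-MS (ESI+, [M+H]+); no-NADPH controls; half-time derived.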

Mus musculus [2] = test: Effect on 8-OH-DPAT-induced hypothermia in Swiss albino mouse assessed as change in rectal body temperature at 10 mg/kg, ip pretreated with compound for 45 mins followed by 8-OH-DPAT challenge and measured after 60 min by thermometer (reference value: -0.66 to -0.5 degreeC); format: functional, organism-based; details: time 105.0 min
Mus musculus [3] = test: Antipsychotic activity Swiss Albino mouse assessed as inhibition of DOI-induced head twitching by measuring number of episodes at 5 mg/kg, ip administered 30 mins prior to DOI stimulation (reference value: 19.63 to 19.88); format: functional; details: 0.5 h
Method in brief: (§1)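 Male Albino Swiss mice (24–28 g) were habituated to sawdust-lined cages 20 min before the first treatment. Compounds were suspended in 1% aqueous Tween 80 and given i.p. 30 min before (±)-DOI, 2.5 mg/kg i.p. in aqueous solution. Head twitches were counted blind over 20 min, n=8 per group, mean ± SEM, one-way ANOVA with Dunnett's test.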

Mus musculus [4] = test: Effect on 8-OH-DPAT-induced hypothermia in Swiss albino mouse assessed as change in rectal body temperature at 10 mg/kg, ip pretreated with compound for 45 mins followed by 8-OH-DPAT challenge and measured after 45 min by thermometer (reference value: -1.04 to -0.78 degreeC); format: functional, organism-based; details: time 90.0 min
[5] = Effect on body temperature in Swiss Albino mouse assessed as rectal body temperature at 20 mg/kg, ip measured after 60 mins by thermometer (reference value: 0.33 to 0.61 degreeC); format: ADME, organism-based; details: in vivo, 1 h
Mus musculus [6] = test: Effect on 8-OH-DPAT-induced hypothermia in Swiss albino mouse assessed as change in rectal body temperature at 20 mg/kg, ip pretreated with compound for 45 mins followed by 8-OH-DPAT challenge and measured after 60 min by thermometer (reference value: -0.66 to -0.5 degreeC); format: functional, organism-based; details: time 105.0 min
[7] = Effect on 8-OH-DPAT-induced lower lip retraction in Wistar rat at 20 mg/kg, ip pretreated with compound for 45 mins followed by 8-OH-DPAT challenge and measured after 15 mins (reference value: 2.7 to 2.8); format: functional; details: time 60 min, 1 h
[8] = Effect on body temperature in Swiss Albino mouse assessed as rectal body temperature at 10 mg/kg, ip measured after 60 mins by thermometer (reference value: 0.33 to 0.61 degreeC); format: ADME, organism-based; details: in vivo, 1 h
Mus musculus [9] = test: Effect on 8-OH-DPAT-induced hypothermia in Swiss albino mouse assessed as change in rectal body temperature at 10 mg/kg, ip pretreated with compound for 45 mins followed by 8-OH-DPAT challenge and measured after 30 min by thermometer (reference value: -1.36 to -1.12 degreeC); format: functional, organism-based; details: time 75.0 min
[10] = Effect on body temperature in Swiss Albino mouse assessed as rectal body temperature at 10 mg/kg, ip measured after 90 mins by thermometer (reference value: 0.18 to 0.63 degreeC); format: ADME, organism-based; details: in vivo, 1.5 h
[11] = Effect on 8-OH-DPAT-induced lower lip retraction in Wistar rat at 10 mg/kg, ip pretreated with compound for 45 mins followed by 8-OH-DPAT challenge and measured after 15 mins (reference value: 2.7 to 2.8); format: functional; details: time 60 min, 1 h
Mus musculus [12] = test: Antipsychotic activity Swiss Albino mouse assessed as inhibition of DOI-induced head twitching by measuring number of episodes at 2.5 mg/kg, ip administered 30 mins prior to DOI stimulation (reference value: 19.63 to 19.88); format: functional; details: 0.5 h; method in brief: as §1
[13] = molecular target: 5-hydroxytryptamine receptor 2A (Rattus norvegicus, UniProt P14842); test: Displacement of [3H]-ketanserin from rat cerebral cortex 5HT2A receptor measured after 20 mins by liquid scintillation counter method
Method in brief: (§2)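 Competition binding in rat brain tissue membranes against D2, 5-HT1A and 5-HT2A sites; Ki reported as mean ± S.E.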

[14] = Effect on body temperature in Swiss Albino mouse assessed as rectal body temperature at 20 mg/kg, ip measured after 120 mins by thermometer (reference value: 0.15 to 1.11 degreeC); format: ADME, organism-based; details: in vivo, 2 h
Mus musculus [15] = test: Antipsychotic activity Swiss Albino mouse assessed as inhibition of DOI-induced head twitching by measuring number of episodes at 10 mg/kg, ip administered 30 mins prior to DOI stimulation (reference value: 19.63 to 19.88); format: functional; details: 0.5 h; method in brief: as §1
[16] = Effect on body temperature in Swiss Albino mouse assessed as rectal body temperature at 20 mg/kg, ip measured after 30 mins by thermometer (reference value: 0.16 to 0.33 degreeC); format: ADME, organism-based; details: in vivo, 0.5 h
Mus musculus [17] = test: Effect on 8-OH-DPAT-induced hypothermia in Swiss albino mouse assessed as change in rectal body temperature at 20 mg/kg, ip pretreated with compound for 45 mins followed by 8-OH-DPAT challenge and measured after 45 min by thermometer (reference value: -1.04 to -0.78 degreeC); format: functional, organism-based; details: time 90.0 min
[18] = molecular target: T1, 5-hydroxytryptamine receptor 1A (Rattus norvegicus, UniProt P19327); test: Displacement of [3H]-8-OH-DPAT from rat cerebral cortex 5HT1A receptor measured after 15 mins by liquid scintillation counter method
T1 sequence (P19327 whole entry): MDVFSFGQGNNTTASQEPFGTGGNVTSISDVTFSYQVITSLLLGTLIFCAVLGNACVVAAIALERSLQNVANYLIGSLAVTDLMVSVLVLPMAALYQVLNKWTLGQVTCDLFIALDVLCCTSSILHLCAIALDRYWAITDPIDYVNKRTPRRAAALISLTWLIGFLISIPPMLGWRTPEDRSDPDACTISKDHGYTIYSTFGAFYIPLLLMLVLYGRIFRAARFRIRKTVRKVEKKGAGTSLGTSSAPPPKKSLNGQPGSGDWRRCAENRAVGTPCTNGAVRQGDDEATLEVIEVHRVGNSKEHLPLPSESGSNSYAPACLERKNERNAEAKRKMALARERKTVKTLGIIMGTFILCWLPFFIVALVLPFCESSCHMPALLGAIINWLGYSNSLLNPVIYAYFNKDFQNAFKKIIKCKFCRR

D(2) dopamine receptor = D(2) dopamine receptor (Rattus norvegicus, UniProt P61169); test: Displacement of [3H] Spiperone from rat striatum dopamine D2 receptor measured after 30 mins by liquid scintillation counter method; method in brief: as §2
Mus musculus [19] = test: Effect on 8-OH-DPAT-induced hypothermia in Swiss albino mouse assessed as change in rectal body temperature at 20 mg/kg, ip pretreated with compound for 45 mins followed by 8-OH-DPAT challenge and measured after 30 min by thermometer (reference value: -1.36 to -1.12 degreeC); format: functional, organism-based; details: time 75.0 min
Mus musculus [20] = test: Antipsychotic activity Swiss Albino mouse assessed as inhibition of DOI-induced head twitching by measuring number of episodes at 1.25 mg/kg, ip administered 30 mins prior to DOI stimulation (reference value: 19.63 to 19.88); format: functional; details: 0.5 h; method in brief: as §1

Chain of D(2) dopamine receptor (P61169 whole entry): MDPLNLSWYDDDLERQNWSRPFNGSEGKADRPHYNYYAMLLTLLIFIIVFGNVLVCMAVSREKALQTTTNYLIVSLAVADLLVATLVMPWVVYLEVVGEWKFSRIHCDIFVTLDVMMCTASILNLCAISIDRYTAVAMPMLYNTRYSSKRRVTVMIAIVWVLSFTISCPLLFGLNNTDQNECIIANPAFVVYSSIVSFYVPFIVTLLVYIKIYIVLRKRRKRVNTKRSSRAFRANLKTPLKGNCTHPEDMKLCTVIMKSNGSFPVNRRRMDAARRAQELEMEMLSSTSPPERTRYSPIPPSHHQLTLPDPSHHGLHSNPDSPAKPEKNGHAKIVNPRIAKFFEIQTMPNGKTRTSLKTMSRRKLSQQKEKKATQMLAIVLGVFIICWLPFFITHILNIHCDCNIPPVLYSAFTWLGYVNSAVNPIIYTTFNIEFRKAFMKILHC
Chain of 5-hydroxytryptamine receptor 2A (P14842 whole entry): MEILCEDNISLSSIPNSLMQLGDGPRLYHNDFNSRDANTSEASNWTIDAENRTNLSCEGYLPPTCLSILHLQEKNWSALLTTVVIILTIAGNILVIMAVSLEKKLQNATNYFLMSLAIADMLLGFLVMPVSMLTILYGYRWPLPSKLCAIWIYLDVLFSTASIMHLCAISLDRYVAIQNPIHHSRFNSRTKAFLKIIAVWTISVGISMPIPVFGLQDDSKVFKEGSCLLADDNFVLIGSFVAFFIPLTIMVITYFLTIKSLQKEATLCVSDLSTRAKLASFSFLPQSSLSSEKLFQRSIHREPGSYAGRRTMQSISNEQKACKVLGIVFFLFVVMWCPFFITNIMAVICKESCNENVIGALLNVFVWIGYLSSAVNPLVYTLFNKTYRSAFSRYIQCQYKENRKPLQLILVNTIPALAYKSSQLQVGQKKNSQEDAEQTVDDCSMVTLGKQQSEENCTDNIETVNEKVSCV

O=C(NC1CC2CCC(C1)N2Cc1cccc(Cl)c1)c1ccc2ccccc2c1 (stereo not drawn)
half-life at 2.5 µM [1]: > 45 min | deltaT (Mus musculus [2]): -0.67 °C | Activity (Mus musculus [3]): 13.13 | deltaT (Mus musculus [4]): -0.85 °C | deltaT [5]: 0.41 °C | deltaT (Mus musculus [6]): -1.57 °C | Activity [7]: 2.1 | deltaT [8]: 1 °C | deltaT (Mus musculus [9]): -1.22 °C | deltaT [10]: 0.84 °C | Activity [11]: 2.6 | Activity (Mus musculus [12]): 17.25 | pKi [13]: 6.87 | deltaT [14]: 1 °C | Activity (Mus musculus [15]): 8.75 | deltaT [16]: -0.38 °C | deltaT (Mus musculus [17]): -2.22 °C | pKi [18]: 6.53 | pKi (D(2) dopamine receptor): 8.44 | deltaT (Mus musculus [19]): -2.22 °C

O=C(NC1CC2CCC(C1)N2Cc1ccc(F)cc1)c1ccc2ccccc2c1 (stereo not drawn)
half-life at 2.5 µM [1]: > 45 min | deltaT (Mus musculus [2]): -0.73 °C | Activity (Mus musculus [3]): 5 | deltaT (Mus musculus [4]): -0.92 °C | deltaT [5]: 0.46 °C | deltaT (Mus musculus [6]): -1 °C | Activity [7]: 2.4 | deltaT [8]: 0.5 °C | deltaT (Mus musculus [9]): -1.32 °C | deltaT [10]: 0.44 °C | Activity [11]: 2.5 | Activity (Mus musculus [12]): 5.75 | pKi [13]: 6.68 | deltaT [14]: 0.54 °C | Activity (Mus musculus [15]): 5.38 | deltaT [16]: -0.33 °C | deltaT (Mus musculus [17]): -1.43 °C | Activity (Mus musculus [20]): 12.63 | pKi [18]: 6.66 | pKi (D(2) dopamine receptor): 6.86 | deltaT (Mus musculus [19]): -1.6 °C

Cc1cccc(CN2C3CCC2CC(NC(=O)c2ccc4ccccc4c2)C3)c1 (stereo not drawn)
half-life at 2.5 µM [1]: 30 min | deltaT (Mus musculus [2]): -0.05 °C | Activity (Mus musculus [3]): 10 | deltaT (Mus musculus [4]): -0.48 °C | deltaT [5]: 0.47 °C | deltaT (Mus musculus [6]): -1.5 °C | Activity [7]: 2.3 | deltaT [8]: 0.73 °C | deltaT (Mus musculus [9]): -0.97 °C | deltaT [10]: 0.35 °C | Activity [11]: 2.3 | Activity (Mus musculus [12]): 13 | pKi [13]: 6.64 | deltaT [14]: 0.24 °C | Activity (Mus musculus [15]): 2.38 | deltaT [16]: 0.04 °C | deltaT (Mus musculus [17]): -2.08 °C | Activity (Mus musculus [20]): 15.63 | pKi [18]: 6.74 | pKi (D(2) dopamine receptor): 8.48 | deltaT (Mus musculus [19]): -2.08 °C

O=C(NC1CC2CCC(C1)N2Cc1cccc(Br)c1)c1ccc2ccccc2c1 (stereo not drawn)
half-life at 2.5 µM [1]: > 45 min | deltaT (Mus musculus [2]): -0.72 °C | Activity (Mus musculus [3]): 13.88 | deltaT (Mus musculus [4]): -1 °C | deltaT [5]: 0.49 °C | deltaT (Mus musculus [6]): -0.58 °C | Activity [7]: 2.5 | deltaT [8]: 0.76 °C | deltaT (Mus musculus [9]): -1.62 °C | deltaT [10]: 0.64 °C | Activity [11]: 2.4 | Activity (Mus musculus [12]): 14.5 | pKi [13]: 6.98 | deltaT [14]: 1.23 °C | Activity (Mus musculus [15]): 11.88 | deltaT [16]: -0.3 °C | deltaT (Mus musculus [17]): -1.25 °C | pKi [18]: 6.70 | pKi (D(2) dopamine receptor): 7.94 | deltaT (Mus musculus [19]): -1.37 °C

O=C(NC1CC2CCC(C1)N2Cc1cccc(F)c1)c1ccc2ccccc2c1 (stereo not drawn)
half-life at 2.5 µM [1]: > 45 min | deltaT (Mus musculus [2]): -0.78 °C | Activity (Mus musculus [3]): 3.88 | deltaT (Mus musculus [4]): -0.97 °C | deltaT [5]: 0.43 °C | deltaT (Mus musculus [6]): -1.08 °C | Activity [7]: 2.3 | deltaT [8]: 0.53 °C | deltaT (Mus musculus [9]): -1.37 °C | deltaT [10]: 0.47 °C | Activity [11]: 2.4 | Activity (Mus musculus [12]): 11.38 | pKi [13]: 6.99 | deltaT [14]: 0.81 °C | Activity (Mus musculus [15]): 2.38 | deltaT [16]: -0.36 degrees C | deltaT (Mus musculus [17]): -1.53 °C | Activity (Mus musculus [20]): 2.3 | pKi [18]: 6.68 | pKi (D(2) dopamine receptor): 6.67 | deltaT (Mus musculus [19]): -1.83 °C
